pIC50: −log10 of the molar value. Activity calls are given as the source filed them. The rule behind the calls is not given here. Peptide text beside a SMILES is read from it. * marks the point of attachment. Cbz = O=C(OCc1ccccc1)*
Experiments:
[1] = (§1) Cytotoxicity against NF-kappaB overexpressing human OCI-Ly3 cells after 4 hrs; assay type: functional, cell-based; settings: OCI-Ly3, 4 h
[2] = target: T1, NF-kappa-B inhibitor alpha (Homo sapiens) (UniProt P25963); assay: Induction of human IkappaBalpha stabilization in OCI-Ly3 cells by green light emiting IkappaBalpha-fused luciferase reporter gene assay relative to control; assay type: cell-based
T1 sequence (whole entry): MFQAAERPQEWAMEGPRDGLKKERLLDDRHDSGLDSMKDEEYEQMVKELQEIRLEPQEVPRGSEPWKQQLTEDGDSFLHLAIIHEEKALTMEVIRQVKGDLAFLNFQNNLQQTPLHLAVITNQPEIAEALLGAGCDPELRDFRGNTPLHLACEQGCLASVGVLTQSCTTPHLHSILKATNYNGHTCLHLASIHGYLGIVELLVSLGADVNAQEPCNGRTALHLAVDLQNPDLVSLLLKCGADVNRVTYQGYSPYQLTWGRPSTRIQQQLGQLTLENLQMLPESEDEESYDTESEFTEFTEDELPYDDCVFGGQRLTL
Procedure, shortened: (§2)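 The IκBα-CBG68 fusion (green luminescence) and the CBR control reporter (red) were induced with doxycycline. The read-out was green luminescence, and EC50 is given with % efficacy relative to the MG-132 positive control. Each experiment was a concentration titration run in duplicate with concentration-response curve fitting, and values are averages of two to three experiments.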

[3] = target: Transcription factor p65 (Homo sapiens) (UniProt Q04206); assay: Inhibition of TNF-alpha-stimulated human NF-kappaB p65 RelA subunit nuclear translocation in HUVEC relative to control; assay type: cell-based
Transcription factor p65 (Homo sapiens), sequence (Q04206 whole entry): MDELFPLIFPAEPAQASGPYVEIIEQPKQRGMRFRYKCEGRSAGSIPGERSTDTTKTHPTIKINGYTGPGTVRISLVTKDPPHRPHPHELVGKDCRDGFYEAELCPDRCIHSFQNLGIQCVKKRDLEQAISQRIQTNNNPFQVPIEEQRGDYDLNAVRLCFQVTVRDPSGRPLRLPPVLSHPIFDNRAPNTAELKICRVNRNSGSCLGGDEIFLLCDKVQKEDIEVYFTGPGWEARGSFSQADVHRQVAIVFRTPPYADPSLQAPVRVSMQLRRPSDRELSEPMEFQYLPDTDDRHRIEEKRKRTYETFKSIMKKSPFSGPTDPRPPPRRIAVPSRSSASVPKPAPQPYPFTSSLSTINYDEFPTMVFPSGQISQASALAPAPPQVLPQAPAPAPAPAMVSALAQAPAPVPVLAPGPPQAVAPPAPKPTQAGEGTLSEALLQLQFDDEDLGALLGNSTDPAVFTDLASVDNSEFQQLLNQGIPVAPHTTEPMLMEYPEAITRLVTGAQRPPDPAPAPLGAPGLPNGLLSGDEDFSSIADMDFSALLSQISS
Procedure, shortened: (§3)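 HUVEC (fewer than 8 passages) were seeded at 3,000 cells/well. Compounds were added in 8-point series, either from 10 µM final in media with 0.33% DMSO diluted 1:3, or from 8 µM diluted 1:2. After 3.5 h with compound, cells were stimulated with […] for 30 min. Cells were then fixed, permeabilized, stained with Hoechst and with anti-p65 plus an Alexa 647 secondary, and imaged automatically. IC50 is from curve fitting of one experiment run in triplicate, with BAY 11-7082 as the positive control.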

[4] = (§4) Inhibition of TNFalpha stimulated human NF-kappaB-mediated beta lactamase gene expression in HUVEC; assay type: cell-based
OCI-Ly3 = assay: as §1; assay type: functional, cell-based
[5] = target: Transcription factor p65 (Homo sapiens) (UniProt Q04206); assay: Inhibition of TNF-alpha-stimulated human NF-kappaB p65 RelA subunit nuclear translocation in HUVEC; procedure, shortened: as §3
HUVEC [6] = assay: as §4; assay type: cell-based
[7] = target: T1, NF-kappa-B inhibitor alpha (Homo sapiens); assay: Induction of human IkappaBalpha stabilization in OCI-Ly3 cells assessed as ratio of green light emiting IkappaBalpha-fused luciferase expression to red light emiting native luciferase expression; assay type: cell-based
Procedure, shortened: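 Dual-luciferase IκBα stabilization assay: doxycycline induces both an IκBα-CBG68 fusion (green luminescence) and a CBR control (red luminescence), and the red signal normalizes for nonspecific effects. EC50 comes from the green/red luminescence ratio. Each experiment was a concentration titration run in duplicate with concentration-response curve fitting, and values are averages of two to three experiments.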

[8] = target: T1, NF-kappa-B inhibitor alpha (Homo sapiens); assay: Induction of human IkappaBalpha stabilization in OCI-Ly3 cells by green light emiting IkappaBalpha-fused luciferase reporter gene assay; assay type: cell-based; procedure, shortened: as §2
HUVEC [9] = assay: Inhibition of human E3 ubiquitin ligase-mediated IkappaBalpha ubiquitination in HUVEC; assay type: cell-based

| SMILES | Efficacy [2] | Efficacy [3] | pIC50 [4] | Activity [5] | Activity (HUVEC [6]) | Activity [7] | Activity [8] | Activity (HUVEC [9]) | pIC50 [1] | Activity (OCI-Ly3) |
| --- | --- | --- | --- | --- | --- | --- | --- | --- | --- | --- |
| COc1cc2ccc(C)nc2c2c1-c1cc(C)ccc1S(=O)(=O)N2 | 300% | > 90% | 5.96 | – | – | – | – | – | < 4.24 | – |
| O=[N+]([O-])c1ccc(S(=O)(=O)Nc2cccc3cccnc23)cc1 | 560% | > 90% | 5.30 | – | – | – | – | – | – | inactive |
| COc1ccc2c(c1)-c1ccc3ccc(C)nc3c1NS2(=O)=O | 200% | > 90% | 5.49 | – | – | – | – | – | < 4.24 | – |
| O=S1(=O)Nc2c(ccc3cccnc23)-c2cc(O)ccc21 | – | – | – | inactive | – | – | – | – | – | – |
| COc1cc(NS(=O)(=O)c2ccc(C)cc2N)c2ncccc2c1 | 90% | > 90% | 5.70 | – | – | – | – | – | < 4.24 | – |
| O=S(=O)(Nc1cccc2cccnc12)c1cccs1 | 250% | > 90% | 5.15 | – | – | – | – | – | – | inactive |
| O=[N+]([O-])c1cc(C(F)(F)F)ccc1S(=O)(=O)Nc1cccc2cccnc12 | 200% | > 90% | 5.89 | – | – | – | – | – | < 4.24 | – |
| COc1cc(NS(=O)(=O)c2ccc(C)cc2[N+](=O)[O-])c2ncccc2c1 | 60% | > 90% | 5.40 | – | – | – | – | – | < 4.24 | – |
| O=S1(=O)Nc2c(ccc3cccnc23)-c2cc(F)ccc21 | 122% | > 90% | 5.74 | – | – | – | – | – | – | inactive |
| O=S1(=O)Nc2c(ccc3cccnc23)-c2cc(Cl)ccc21 | 66% | > 90% | 5.72 | – | – | – | – | – | – | inactive |
| Cc1ccc2ccc3c(c2n1)NS(=O)(=O)c1ccc(C(F)(F)F)cc1-3 | 700% | > 90% | 5.44 | – | – | – | – | – | – | inactive |
| COc1ccc(S(=O)(=O)Nc2cccc3ccc(C)nc23)c([N+](=O)[O-])c1 | – | 78% | – | – | – | – | – | – | – | – |
| O=S1(=O)Nc2c(ccc3cccnc23)-c2cc(C(F)(F)F)ccc21 | 32% | > 90% | 5.92 | – | – | – | – | – | – | inactive |
| Cc1ccc2cccc(NS(=O)(=O)c3ccc(Cl)s3)c2n1 | 60% | > 90% | 5.89 | – | – | – | – | – | < 5.00 | – |
| Cc1ccc([N+](=O)[O-])cc1S(=O)(=O)Nc1cccc2cccnc12 | 18% | > 90% | 5.74 | – | – | – | – | – | < 4.24 | – |
| Cc1ccc2cccc(NS(=O)(=O)c3cccc([N+](=O)[O-])c3)c2n1 | 110% | > 90% | 6.00 | – | – | – | – | – | < 4.24 | – |
| Cc1cnc2c3c(ccc2c1)-c1ccccc1S(=O)(=O)N3 | 32% | – | 5.09 | – | – | – | – | – | – | inactive |
| O=[N+]([O-])c1ccccc1S(=O)(=O)Nc1cccc2cccnc12 | 620% | > 90% | 5.00 | – | – | – | – | – | – | inactive |
| Cc1ccc2cccc(NS(=O)(=O)c3cc([N+](=O)[O-])ccc3C)c2n1 | – | – | < 4.24 | inactive | – | – | – | – | – | inactive |

Second part, led by results:

| Efficacy [2] | Efficacy [3] | pIC50 [4] | Activity [5] | Activity (HUVEC [6]) | Activity [7] | Activity [8] | Activity (HUVEC [9]) | SMILES | pIC50 [1] | Activity (OCI-Ly3) |
| --- | --- | --- | --- | --- | --- | --- | --- | --- | --- | --- |
| 20% | > 90% | 5.89 | – | – | – | – | – | COc1ccc2c(c1)-c1ccc3cccnc3c1NS2(=O)=O | – | inactive |
| – | – | – | inactive | inactive | – | – | – | COc1cc(NS(=O)(=O)c2ccc(C)cc2[N+](=O)[O-])c2nc(C)ccc2c1 | < 4.24 | – |
| 275% | > 90% | 5.22 | – | – | – | – | – | Cc1ccc(S(=O)(=O)Nc2cccc3cccnc23)c([N+](=O)[O-])c1 | < 4.24 | – |
| – | > 90% | – | – | – | – | – | – | Cc1ccc(S(=O)(=O)/C=C/C#N)cc1 | – | – |
| – | > 90% | – | – | – | – | – | – | COc1cnc2c3c(ccc2c1)-c1ccccc1S(=O)(=O)N3 | – | – |
| – | – | 5.70 | inactive | – | inactive | inactive | – | COc1cccc2nc(-c3cccs3)nc(NN3C(=O)C=C(C)C3=O)c12 [AS-602868] | – | inactive |
| 50% | > 90% | 4.89 | – | – | – | – | – | Cc1ccc2cccc(NS(=O)(=O)c3ccc(C(F)(F)F)cc3[N+](=O)[O-])c2n1 | < 4.24 | – |
| 200% | > 90% | 5.22 | – | – | – | – | – | Cc1ccc2cccc(NS(=O)(=O)c3ccccc3[N+](=O)[O-])c2n1 | – | inactive |
| 120% | > 90% | 5.47 | – | – | – | – | inactive | O=S1(=O)Nc2c(ccc3cccnc23)-c2ccccc21 | – | inactive |
| – | – | – | – | – | – | – | Active | [O-][S+](c1ccccc1)c1ccc2nnnn2n1 (configuration not stated) | – | – |
| 120% | > 90% | 5.17 | – | – | – | – | – | Cc1ccc2ccc3c(c2n1)NS(=O)(=O)c1ccc(O)cc1-3 | < 4.24 | – |
| 22% | 75% | 5.30 | – | – | – | – | – | Cc1ccc2cccc(NS(=O)(=O)c3ccc(Br)s3)c2n1 | < 4.24 | – |
| 250% | > 90% | 5.26 | – | – | – | – | – | Cc1ccc2cccc(NS(=O)(=O)c3ccccc3N)c2n1 | – | inactive |
| 100% | – | 6.22 | – | – | – | – | – | CC(C)C[C@@H](C=O)NC(=O)[C@H](CC(C)C)NC(=O)[C@H](CC(C)C)NC(=O)OCc1ccccc1 [MG-132] (Cbz-Leu-Leu-Leu-aldehyde) | < 5.00 | – |
| 350% | > 90% | 5.10 | – | – | – | – | – | O=S(=O)(Nc1cccc2cccnc12)c1ccccc1 | – | inactive |
| 23% | – | < 4.24 | inactive | – | – | – | – | COc1cc(NS(=O)(=O)c2ccc(C)cc2N)c2nc(C)ccc2c1 | – | inactive |
| 300% | > 90% | 4.87 | – | – | – | – | – | Nc1ccccc1S(=O)(=O)Nc1cccc2cccnc12 | < 4.24 | – |
| 34% | > 90% | 5.70 | – | – | – | – | – | COc1cc2cccnc2c2c1-c1cc(C)ccc1S(=O)(=O)N2 | – | inactive |
| 190% | > 90% | 6.00 | – | – | – | – | – | O=S(=O)(Nc1cccc2cccnc12)c1ccc(Cl)s1 | < 4.24 | – |
| 170% | > 90% | 5.47 | – | – | – | – | – | O=S(=O)(Nc1cccc2cccnc12)c1ccc(Br)s1 | – | inactive |
| 150% | > 90% | < 4.24 | – | – | – | – | – | COc1cc(NS(=O)(=O)c2ccc(C)cc2)c2nc(C)ccc2c1 | < 4.24 | – |
| 60% | > 90% | 6.10 | – | – | – | – | – | Cc1ccc2c(c1)-c1ccc3cccnc3c1NS2(=O)=O | < 4.24 | – |

— ChEMBL document CHEMBL1142284, “Identification of N-(quinolin-8-yl)benzenesulfonamides as agents capable of down-regulating NFkappaB activity within two separate high-throughput screens of NFkappaB activation” (Bioorg Med Chem Lett, 2008)
